Test results published in ChEMBL document CHEMBL1141593, “Acylpyrogallols as inhibitors of antiapoptotic Bcl-2 proteins” (J Med Chem, 2008).
Calls of active or inactive are those of the source. No cut-off for these calls is given here.

Tests used:
PC-3 [1] = assay: Growth inhibition of human PC3 cells after 4 days by WST-8 based assay; type: functional, cell-based; conditions: PC-3, 96 h
Procedure, shortened: (§1)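 Cells grown with compound for 4 days, then cell growth read by WST-based assay; IC50 values. Both lines express high levels of Bcl-2, Bcl-xL and Mcl-1.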

MDA-MB-231 [2] = assay: Growth inhibition of human MDA-MB-231 2LMP cells after 4 days by WST-8 based assay; type: functional, cell-based; conditions: MDA-MB-231, 96 h; procedure, shortened: as §1
[3] = target: Induced myeloid leukemia cell differentiation protein Mcl-1 (Homo sapiens, UniProt Q07820); assay: Inhibition of human Mcl-1 protein by fluorescence polarization assay
Procedure, shortened: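 Mcl-1 binding by fluorescence-polarization competition assay; Ki values.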

[4] = target: Apoptosis regulator Bcl-2 (Homo sapiens, UniProt P10415); assay: Inhibition of human Bcl-2 protein by ELISA
Procedure, shortened: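 ELISA competitive binding to Bcl-2 using a biotinylated Bim peptide as competitor; IC50 values.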

MDA-MB-231 [5] = assay: Induction of apoptosis in human MDA-MB-231 2LMP cells assessed as cell viability by trypan blue exclusion assay; type: functional, cell-based; conditions: TDE = time-dependent effect
MDA-MB-231 [6] = assay: Induction of apoptosis in human MDA-MB-231 2LMP cells assessed as cell viability at 1 uM after 4 days by trypan blue exclusion assay; type: functional; conditions: MDA-MB-231, 96 h, read-out: Activity
Procedure, shortened: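 Cell death scored by trypan blue exclusion after 4 days of exposure at 0.3, 1 and 3 µM; percentage of dead cells reported with ± error.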

PC-3 [7] = assay: Induction of apoptosis in human PC3 cells assessed as Cell viability after 4 days by trypan blue exclusion assay; type: functional, cell-based
PC-3 [8] = assay: Induction of apoptosis in human PC3 cells assessed as cell viability by trypan blue exclusion assay; type: functional, cell-based; conditions: TDE = time-dependent effect
PC-3 [9] = assay: Induction of apoptosis in human PC3 cells by annexin-5/propidium iodide assay; type: functional, cell-based
Procedure, shortened: (§2)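 Four-day exposure, then apoptosis measured by annexin-V/propidium iodide staining and flow cytometry.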

MDA-MB-231 [10] = assay: Induction of apoptosis in human MDA-MB-231 2LMP cells by annexin-5/propidium iodide assay; type: functional, cell-based; procedure, shortened: as §2

Induced myeloid leukemia cell differentiation protein Mcl-1, sequence (Q07820 whole entry): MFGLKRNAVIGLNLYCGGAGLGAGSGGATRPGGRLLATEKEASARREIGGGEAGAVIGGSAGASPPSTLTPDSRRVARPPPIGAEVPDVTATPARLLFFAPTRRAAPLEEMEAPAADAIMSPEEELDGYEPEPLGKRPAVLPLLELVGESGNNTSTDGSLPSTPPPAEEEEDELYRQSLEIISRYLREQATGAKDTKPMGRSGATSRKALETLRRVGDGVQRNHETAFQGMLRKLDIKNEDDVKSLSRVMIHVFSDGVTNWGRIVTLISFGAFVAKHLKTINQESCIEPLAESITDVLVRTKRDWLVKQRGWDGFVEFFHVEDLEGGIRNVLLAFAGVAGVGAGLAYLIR
Apoptosis regulator Bcl-2, sequence (P10415 whole entry): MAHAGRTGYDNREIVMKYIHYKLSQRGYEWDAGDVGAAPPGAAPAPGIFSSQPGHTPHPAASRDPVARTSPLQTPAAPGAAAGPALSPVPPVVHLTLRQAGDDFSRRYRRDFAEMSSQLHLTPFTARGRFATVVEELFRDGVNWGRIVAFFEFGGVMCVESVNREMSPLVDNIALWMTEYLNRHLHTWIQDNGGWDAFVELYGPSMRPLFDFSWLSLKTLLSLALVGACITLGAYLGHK

SMILES | IC50 (PC-3 [1]) | IC50 (MDA-MB-231 [2]) | IC50 [3] | Ki [3] | IC50 [4] | Activity (MDA-MB-231 [5]) | viability at 1 µM (MDA-MB-231 [6]) | Activity (PC-3 [7]) | Activity (PC-3 [8]) | Activity (PC-3 [9]) | Activity (MDA-MB-231 [10])
Cc1cc2c(C(C)C)c(O)c(O)c(C=O)c2c(O)c1-c1c(C)cc2c(C(C)C)c(O)c(O)c(C=O)c2c1O [GOSSYPOL] | 2500 nM | 3700 nM | – | – | – | – | – | – | – | – | –
CC(C)c1cc(C(=O)c2ccccc2)c(O)c(O)c1O | 39300 nM | 30700 nM | 36500 nM | 4600 nM | 41600 nM | – | – | – | – | – | –
CC(C)C(=O)c1cc(C(=O)c2ccc(Oc3ccccc3)cc2)c(O)c(O)c1O | 5700 nM | 4500 nM | 2670 nM | 340 nM | 2600 nM | – | – | – | – | – | –
O=C(c1ccc(Oc2ccccc2)cc1)c1cc(C(=O)c2nc3ccccc3s2)c(O)c(O)c1O | 260 nM | 120 nM | 310 nM | 37 nM | 170 nM | tde | 58% | Dose-dependent effect | tde | Active | Active
O=C(c1ccc(Oc2ccccc2)cc1)c1cc(C(=O)c2cccc3ccccc23)c(O)c(O)c1O | 550 nM | 290 nM | 1200 nM | 150 nM | 290 nM | – | – | – | – | – | –
CC(C)c1cc(C(=O)c2ccc(Oc3ccccc3)cc2)c(O)c(O)c1O | 12400 nM | 12900 nM | 3060 nM | 380 nM | 3400 nM | – | – | – | – | – | –
